Source: ChEMBL document CHEMBL1145033, “2-Amino-3-benzoylthiophene allosteric enhancers of A1 adenosine agonist binding: new 3, 4-, and 5-modifications” (J Med Chem, 2003)

Columns and labels:
[1] = target: T1, Adenosine receptor A1 (Homo sapiens) (UniProt P30542); test: Dissociation of [3H]N6-cyclohexyladenosine ([3H]CHA) from CHO-K1 membrane expressing human adenosine A1 receptor after treatment with allosteric enhancer at 100 uM and (R)-PIA
T1 sequence (whole entry): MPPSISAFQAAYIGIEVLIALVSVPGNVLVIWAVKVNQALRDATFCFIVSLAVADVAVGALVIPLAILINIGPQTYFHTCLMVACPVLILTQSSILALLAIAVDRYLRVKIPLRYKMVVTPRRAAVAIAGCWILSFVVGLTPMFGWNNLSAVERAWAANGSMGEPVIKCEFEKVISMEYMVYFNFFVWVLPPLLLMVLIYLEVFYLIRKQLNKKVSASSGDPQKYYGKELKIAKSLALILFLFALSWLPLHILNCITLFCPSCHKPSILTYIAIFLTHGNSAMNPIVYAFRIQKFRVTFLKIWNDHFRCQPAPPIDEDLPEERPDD

Adenosine receptor A1 = target: T2, Adenosine receptor A1 (Homo sapiens, UniProt P30542); test: Effective dose as dissociation of [3H]N6-cyclohexyladenosine ([3H]CHA) from CHO-K1 membrane after treatment with allosteric enhancer and (R)-PIA
T2 sequence (P30542 whole entry): T1 sequence (whole entry)

[2] = target: T1, Adenosine receptor A1 (Homo sapiens); test: Inhibition of antagonist [3H]-CPX binding to Adenosine A1 receptor membrane at 100 uM
Summary of the method: (§1)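 Human A1AR membranes from CHO cells were incubated with 2 nM [3H]CPX and test agent (100 μM) for 90 min at room temperature. Inhibition of equilibrium antagonist binding was then measured.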

[3] = target: T1, Adenosine receptor A1 (Homo sapiens); test: Inhibition of antagonist [3H]CPX binding to Adenosine A1 receptor membrane at 100 uM; summary of the method: as §1

| Compound | Activity [1] | other results |
| --- | --- | --- |
| Nc1sc(-c2ccccc2)c(-c2ccccc2)c1C(=O)OCc1cccc(C(F)(F)F)c1 | 48% | – |
| Nc1sc(Br)c(-c2ccc3ccccc3c2)c1C(=O)c1ccccc1 | 49.7% | – |
| CCOC(=O)c1c(N)sc(Br)c1-c1cccc([N+](=O)[O-])c1 | 26% | – |
| Nc1sc(-c2ccccc2)c(-c2ccccc2)c1C(=O)c1ccc(-c2ccccc2)cc1 | 1.5% | – |
| Nc1sc(-c2ccccc2)c(-c2ccccc2)c1C(=O)OCc1ccccc1 | 18.6% | – |
| Nc1sc(-c2ccccc2)c(-c2ccccc2)c1C(=O)c1ccccc1 | 10.7% | – |
| Nc1sc(-c2ccccc2)c(-c2ccccc2)c1C(=O)c1ccc(Cl)cc1 | 10.8% | – |
| Nc1sc(-c2ccccc2)c(-c2ccc(Cl)cc2)c1C(=O)c1cccc2ccccc12 | 11.9% | – |
| Nc1sc(-c2ccccc2)c(-c2ccccc2)c1C(=O)N(Cc1ccccc1)Cc1ccccc1 | 14.1% | – |
| Cc1ccc(-c2c(-c3ccccc3)sc(N)c2C(=O)OCc2cccc(C(F)(F)F)c2)cc1 | 62.6% | – |
| Nc1sc(-c2ccccc2)c(-c2ccc(Cl)cc2)c1C(=O)c1ccc(-c2ccccc2)cc1 | 10.5% | – |
| Nc1sc(-c2ccccc2)cc1C(=O)OCc1ccccc1 | 8% | – |
| CCOC(=O)c1c(N)sc(-c2ccccc2)c1-c1ccc(Cl)cc1 | 42.1% | – |
| Nc1sc(-c2ccccc2)c(-c2ccccc2)c1C(=O)c1cccc(Cl)c1 | 9.4% | – |
| Nc1sc(-c2ccccc2)c(-c2ccccc2)c1C(=O)c1ccc2ccccc2c1 | 4.2% | – |
| Cc1ccc(-c2c(-c3ccccc3)sc(N)c2C(=O)c2ccc(-c3ccccc3)cc2)cc1 | 3.6% | – |

| Compound | Activity [1] | other results |
| --- | --- | --- |
| Nc1sc(Br)c(-c2ccc(C(F)(F)F)cc2)c1C(=O)c1ccccc1 | 80.4% | – |
| Nc1sc(Br)c(-c2cccc(C(F)(F)F)c2)c1C(=O)c1ccccc1 | 91% | EC50 (Adenosine receptor A1): 6.36 µM; inhibition [2]: 29% |
| Cc1ccc(-c2c(-c3ccccc3)sc(N)c2C(=O)c2ccc(Cl)cc2)cc1 | 8.4% | – |
| Nc1sc(Br)c(-c2cccc([N+](=O)[O-])c2)c1C(=O)c1ccccc1 | 21.8% | – |
| Nc1sc(Br)c(-c2ccc([N+](=O)[O-])cc2)c1C(=O)c1ccccc1 | 68.3% | – |
| Cc1sc(N)c(C(=O)c2cccc(C(F)(F)F)c2)c1C | 19% | inhibition [3]: 85% |
| Nc1sc(Br)c(-c2ccc(-c3ccccc3)cc2)c1C(=O)c1ccccc1 | 42.7% | – |
| Cc1ccc(-c2c(-c3ccccc3)sc(N)c2C(=O)c2ccc3ccccc3c2)cc1 | 10.9% | – |
| N#Cc1ccc(-c2c(Br)sc(N)c2C(=O)c2ccccc2)cc1 | 20.3% | – |
| Cc1ccc(-c2c(-c3ccccc3)sc(N)c2C(=O)Cc2ccccc2)cc1 | 1.9% | – |
| Cc1ccc(-c2c(-c3ccccc3)sc(N)c2C(=O)c2cccc(Cl)c2)cc1 | 8.1% | – |
| Nc1sc(-c2ccccc2)c(-c2ccc(Cl)cc2)c1C(=O)c1ccccc1 | 5.6% | – |
| Cc1ccc(-c2c(-c3ccccc3)sc(N)c2C(=O)c2ccccc2)cc1 | 13.4% | – |
| Nc1sc(-c2ccccc2)c(-c2ccccc2)c1C(=O)c1cccc2ccccc12 | 52.3% | – |
| Nc1sc(-c2ccccc2)c(-c2ccc(Cl)cc2)c1C(=O)c1ccc(Cl)cc1 | 8.7% | – |
